Compound activity (PubChem BioAssay)
IMP-1 inh: IMP-1 metallo-beta-lactamase inhibitors, primary screen, biochemical, epi-absorbance readout, Pseudomonas aeruginosa enzyme; inhibition, % at 5.6 µM; purified IMP-1, nitrocefin hydrolysis, epi-absorbance fluorescence; metallo-beta-lactamase IMP-1 (Pseudomonas aeruginosa); 0.45% of 290,000 active;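 active = inhibition above the mean plus 3 SD of all compounds in the same screening run, cut at about 4.5% in these data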;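 also: 0% = IMP-1 with DMSO and 100% = DMSO wells lacking enzyme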
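System: Purified recombinant IMP-1 metallo-beta-lactamase enzyme | Measured by: Fluorescence quenching readout, ex 480/em 530 nm | Replication: Singlicate | Incubation: 15 min preincubation plus 25 min reaction at 25 °C | Evaluation: Percent inhibition from optical density relative to buffer-blank wells | Benchmarks: DMSO with and without IMP-1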
CHT PAM: CHT positive allosteric modulators, primary screen, cell-based, membrane potential dye, choline EC20 | B-score at 10 µM | CHT-expressing cells; stronger effect = higher value; LV-AA mutant CHT in HEK293 cells | AID 488977, 2010 | High affinity choline transporter 1 (Homo sapiens), Q9GZV3 | 0.49% of 310,000 active;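 active = initial fluorescence not abnormally high and integrated response B-score, plate-corrected, over 3 SD above library mean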
Target sequence (Q9GZV3 whole entry, looked up): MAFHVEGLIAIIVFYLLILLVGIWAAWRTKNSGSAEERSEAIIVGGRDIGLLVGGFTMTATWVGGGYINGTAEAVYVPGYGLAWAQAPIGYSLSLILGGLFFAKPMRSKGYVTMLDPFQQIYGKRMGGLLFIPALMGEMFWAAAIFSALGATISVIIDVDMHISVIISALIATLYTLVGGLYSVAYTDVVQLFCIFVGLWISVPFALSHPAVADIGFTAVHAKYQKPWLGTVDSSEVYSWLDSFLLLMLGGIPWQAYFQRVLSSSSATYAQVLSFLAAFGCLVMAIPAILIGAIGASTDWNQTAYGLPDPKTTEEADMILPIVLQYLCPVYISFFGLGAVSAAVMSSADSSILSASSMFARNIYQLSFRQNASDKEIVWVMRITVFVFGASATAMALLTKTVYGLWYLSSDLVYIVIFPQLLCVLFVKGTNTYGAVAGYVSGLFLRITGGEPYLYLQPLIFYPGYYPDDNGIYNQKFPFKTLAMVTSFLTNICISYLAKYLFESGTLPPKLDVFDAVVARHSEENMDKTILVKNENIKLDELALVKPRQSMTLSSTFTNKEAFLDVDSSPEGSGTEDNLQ
TMEM16A inh: TMEM16A chloride channel inhibitors, primary screen, cell-based, HTS; AID 588511, 2011; Anoctamin-1 (Mus musculus), Q8BHY3; normalized B-score (activity score, 25-100; higher = stronger inhibition) at 10 µM; HEK293 TMEM16A/YFP iodide influx fluorescence, ionomycin; 1.2% of 310,000 active;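 active = ratio plate-corrected score three or more library SD toward inhibition, starting fluorescence score within five deviations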;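 also: score derived from kinetic fluorescence span divided by baseline fluorescence per well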
TMEM16A act: TMEM16A chloride channel activators or potentiators, primary screen, cell-based, HTS | Anoctamin-1 (Mus musculus), Q8BHY3 | HEK293 TMEM16A/YFP-H148Q/I152L, iodide quench fluorescence; stronger effect = lower value | B-score at 10 µM | 0.3% of 340,000 active | AID 623877, 2012;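 active = fluorescence-ratio B-score plate-corrected deviation score at least 3 library SD below zero, with starting fluorescence score within 5 deviations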;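 also: channel opened by trigger with iodide after compound preincubation; score built on the fluorescence ratio of max minus min over baseline; more negative score means more quench and so TMEM16A activation or potentiation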
CHT block: inhibitors of human choline transporter CHT. High affinity choline transporter 1 (Homo sapiens), Q9GZV3. CHT-expressing cells, membrane potential dye, choline response; stronger effect = lower value. B-score at 10 µM. 0.86% of 310,000 active. AID 488975, 2010;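 active = B-score over 3 SD under the library average, and starting fluorescence ratio not unusually high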;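 also: choline stimulus applied at its EC90 after an EC20 pre-addition; B-score computed on integrated fluorescence ratio after choline addition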
VIM-2 inh: VIM-2 metallo-beta-lactamase inhibitors, primary screen, biochemical, epi-absorbance readout, Pseudomonas aeruginosa enzyme; inhibition, % at 5.6 µM; purified VIM-2, nitrocefin hydrolysis, epi-absorbance fluorescence; AID 1527, 2009; 0.89% of 290,000 active;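 active = inhibition above the mean of all tested compounds plus 3 SD, cutoff set per screening run, cut at about 7.5% in these data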;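 also: red hydrolysis product quenches plate fluorescence so inhibitors raise well fluorescence; 0% = enzyme with DMSO and 100% = DMSO without enzyme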
Starred values were filed as active, the others as inactive; i = inactive; . = no result shown. Most compounds without a hit are left out; they make up all but 3.4% or so of the library.

SMILES	IMP-1 inh	CHT PAM	TMEM16A inh	TMEM16A act	CHT block	VIM-2 inh
Cc1ccc(S(=O)(=O)N2CCC(=O)N(C(COCc3ccc(Cl)cc3Cl)Cc3ccccc3)CC2)cc1 (stereo unspecified)	-3	i	i	-29*	i	-3
COc1cc2cc(CN(CCCN3CCOCC3)C(=O)Nc3ccc(F)cc3)c(=O)[nH]c2cc1OC	0	i	i	i	i	8.8*
COc1ccc(-n2c(C)ccc2-c2ccccc2)cn1	-2	i	i	-4.8*	i	-2
O=C(Cc1ccc(Br)cc1)OCC(=O)c1ccc[nH]1	.	.	.	i	.	.
COc1ccc(C)cc1N(C)C(=O)Cc1c(C(=O)O)n(C)c2ccccc12	-2	i	i	.	i	1
N#CC1=C(S)N(c2ccccc2)C(c2ccc(-c3ccc(Cl)c(Cl)c3)o2)NC1=O (stereo unspecified)	5.2*	i	i	i	i	-2
CC(C)CC(=O)NC(NC(=S)Nc1sc2c(c1C#N)CCCC2)C(Cl)(Cl)Cl (stereo unspecified)	-2	i	100*	i	i	-1
CC1=C(C(=O)OC2CCCCC2)C(c2ccc(F)cc2)NC(=O)N1 (stereo unspecified)	-2	i	i	i	i	-1
Cc1c(OCC(=O)NC(Cc2ccc(Cl)cc2)C(=O)O)ccc2c3c(c(=O)oc12)CCC3 (stereo unspecified)	-1	i	i	i	i	6
CCn1cc(/C=C(\NC(=O)c2ccc(C)cc2)C(=O)NCCCN2CCOCC2)c2ccccc21	-3	.	.	i	.	0
Cc1cc(C)c2nc(Nc3nc(CSc4nc5ccccc5[nH]4)cc(=O)[nH]3)nc(C)c2c1	.	.	.	-6.4*	.	.
CCOC(=O)c1cnc(-n2nc(C)cc2C)nc1Nc1ccc(OC)cc1	-4	i	i	i	i	11*
CC(=O)c1ccc(-n2c(C)c(C(C)=O)c3cc(O)ccc32)cc1	-1	i	i	i	i	10*
Cc1cc(/C=N/n2c(COc3ccccc3C)nc3ccccc3c2=O)c(O)c([N+](=O)[O-])c1	-4	i	100*	i	i	-4
Cc1cc(C)c(C(=O)CSc2nnc(-c3ccccc3Br)o2)cc1C	-4	.	.	-5*	.	-3
CCOCCCNC(=S)N1CCN(c2nc(-c3ccccc3)cs2)CC1	-2	i	i	i	i	-1
CCOC(=O)C(NC=O)(NC(C)(C)C)C(=O)OCC	4.8*	i	i	i	i	-2
NC(=O)CC1Nc2cccc3cccc(c23)NC1=O (stereo unspecified)	9.1*	i	i	i	i	8.1*
CCc1nc(SCC(=O)O)c2c3c(sc2n1)COC(C)(C)C3	-1	i	i	i	i	8.1*
CC1=NN(c2ccccc2)C(=O)/C1=C/c1ccc(Cl)cc1	-4	i	25*	i	i	-1
CCc1ccc(N(CC(=O)NCc2ccco2)C(=O)CCC(=O)Nc2nccs2)cc1	-2	i	i	i	i	-2
CCN1CCN(c2ccc(NC(=O)c3ccc4c(c3)[nH]c(=O)n4Cc3ccc(OC)cc3)cc2)CC1	-2	i	i	i	i	11*
c1ccc2c(c1)nc(N1CCCCC1)c1ccccc12	-4	i	i	i	i	-4
O=C(NC1CCCc2c1cnn2-c1ccccc1F)c1ccccn1 (stereo unspecified)	-4	i	i	i	i	-1
Cc1nn(CC(=O)Nc2ccccc2C(F)(F)F)c(=O)c2cccn12	1	i	i	i	i	2
SMILES	IMP-1 inh	CHT PAM	TMEM16A inh	TMEM16A act	CHT block	VIM-2 inh
Cc1nc2c3cc(Cl)ccc3n(CCN3CCCCC3)c2s1	5.1*	i	i	i	i	5
Cc1cn(-c2cc(NC(=O)c3ccc(C)c(NC(=O)c4cccc(-c5cn[nH]c(=O)c5)c4)c3)cc(C(F)(F)F)c2)cn1	20*	i	i	i	i	2
Cc1ccc2cc(C#N)c(N3CCCN(S(=O)(=O)c4ccc(F)cc4)CC3)nc2c1	-5	i	i	-9.6*	i	-3
CC(=O)Nc1cc([N+](=O)[O-])ccc1OCc1ccccc1	.	.	.	i	.	.
CC(C)(C)C(=O)Nc1ccc(C(=O)COC(=O)C2=COCCO2)cc1	.	.	.	i	.	.
CCc1cccc(NC(=O)CCS(=O)(=O)c2ccc(Br)cc2)c1	9.8*	i	i	i	i	-1
Cc1ccc(C)c(OCCC(=O)NNC(=O)c2cc(C)oc2C)c1	.	.	.	i	.	.
O=C(Nc1cc(C2CC2)nn1-c1ccccc1)c1ccc(F)cc1	.	.	.	i	.	.
Cc1ccc(S[C@@H](CCN2CC[C@H](NC(=O)OCc3ccccc3)CCC2=O)c2ccccc2)cc1	1	i	i	i	i	-1
COCCCn1c(C(=O)N2CCOCC2)cc2c(=O)n3ccccc3nc21	42*	i	i	i	i	0
COc1ccc(N2CCN(CCCNC(=O)C(=O)c3c[nH]c4ccccc34)CC2)cc1	-1	i	i	i	i	-3
O=C(Nc1ccc(Cl)cc1)N1CC=CCC1	8.1*	i	i	i	i	-2
COc1cccc2sc3ccc(NCCC4CCCN4C)cc3c(=O)c12 (stereo unspecified)	-1	i	i	i	i	8.4*
CCc1ccc2[nH]c(=O)c(CN(Cc3ccccc3)Cc3nnnn3Cc3ccco3)cc2c1	-3	i	i	i	i	0
Cc1ccc(-n2ncc3c2CC(C)(C)CC3NC(=O)CCc2cccnc2)cc1 (stereo unspecified)	-3	i	i	i	i	-1
Cc1ccc(S(=O)(=O)NCCC(=O)N2CCOCC2)cc1C	.	i	i	i	i	.
CCCn1c(C)nc2c(c1=O)c1nc3ccccc3nc1n2CCc1ccccc1	-6	.	.	.	.	-2
Cc1ccc(S(=O)(=O)N(C)C)cc1NC(=O)c1c(-c2c(F)cccc2Cl)noc1C	-1	i	i	i	i	-1
O=C(Cc1ccccc1)NN1C(=O)C2C3C=CC(C4CC34)C2C1=O (stereo unspecified)	-1	i	i	i	i	0
